Measured values collected from several papers.
Lines come from different studies, so protocols differ.
BRAF V600E: Serine/threonine-protein kinase B-raf (BRAF, Homo sapiens, UniProt P15056, V600E)
Map2k4: Dual specificity mitogen-activated protein kinase kinase 4 (Map2k4, Mus musculus, UniProt P47809)
SMARCA2: SWI/SNF-related matrix-associated actin-dependent regulator of chromatin subfamily A member 2 (SMARCA2, Homo sapiens, UniProt P51531)
MAST1: Microtubule-associated serine/threonine-protein kinase 1 (MAST1, Homo sapiens, UniProt Q9Y2H9)
PADI2: Protein-arginine deiminase type-2 (PADI2, Homo sapiens, UniProt Q9Y2J8)

SMILES | target | assay | system | conditions | measurement | value
Cc1ccc(C(CS(=O)(=O)c2ccccc2)=NNc2nc(C)c(N=Nc3cccc(C)c3)s2)cc1 | BRAF V600E | enzyme activity, inhibitor, ATP luminescence |  | 10 nM | inhibition | 35%
CCCOc1ccc(OC)c(F)c1C(=O)c1ccc(C(=O)N[C@@H]2CNC[C@H]2NC(=O)c2ccc3[nH]ncc3c2)cc1 | Map2k4 | enzyme activity, inhibitor |  | 10 µM | remaining activity | 120%
O=c1nc2n(c3cccc(Cl)c13)CC/C2=C\c1ccccc1 | SMARCA2 | thermal stability, DSF |  | 100 µM | ΔTm | 2.14 °C
Cc1cnc(NC2CCOCC2)nc1-n1cnc(C(=O)NC(CN)c2cc(F)cc(Cl)c2)c1 (stereo not shown) | Map2k4 | enzyme activity, inhibitor, radiometric |  | 1 µM | remaining activity | 63%
Cc1ccc(C(CS(=O)(=O)c2ccccc2)=NNC(N)=S)cc1 | BRAF V600E | enzyme activity, inhibitor, ATP luminescence |  | 1 µM | inhibition | 69%
Cc1cnc(Nc2ccc(OCCN3CCCC3)cc2)nc1Nc1cccc(S(=O)(=O)NC(C)(C)C)c1 | SMARCA2 | thermal stability, DSF |  | 10 µM | ΔTm | -0.09 °C
CC(=O)N[C@H]1CSSC[C@@H](C(=O)N[C@H](Cc2c[nH]c3ccccc23)C(N)=O)NC(=O)[C@H](Cc2ccccc2)NC(=O)[C@H](CCCNC(=N)N)NC1=O | Melanocortin receptor 3 (MC3R, Homo sapiens, UniProt P41968) | cAMP, agonist | HEK293 | 3 min | Emax | 0%
Fc1cccc(-n2cnc3c(NCc4nc5c(F)c(F)ccc5[nH]4)nc(N4CCOCC4)nc32)c1 | MAST1 | binding, competition with immobilised ligand |  | 10 µM | binding vs control | 23%
CCC(/C=C1\CCn2c1nc(=O)c1c(Cl)cccc12)CC | SMARCA2 | thermal stability, DSF |  | 100 µM | ΔTm | 5.33 °C
N=C(CCl)NCCC[C@H](NC(=O)c1ccccc1C(=O)O)c1nn[nH]n1 | PADI2 | enzyme activity, inhibitor |  |  | kinact/KI | 162 M⁻¹ s⁻¹
NC1=NCC(c2cccc3ccccc23)OC1 (stereo not shown) | Beta-secretase 1 (BACE1, Homo sapiens, UniProt P56817) | thermal stability, DSF |  | 2.1 mM, pH 5.4 | ΔTm | 0.63 °C
Cc1ccc(C(CS(=O)(=O)c2ccccc2)=NN=C2N=C(c3ccc(C)cc3)CS2)cc1 | BRAF V600E | enzyme activity, inhibitor, ATP luminescence |  | 10 nM | inhibition | 22%
Cc1cc(=O)oc2cc(NC(=O)[C@@H](N)CCCNC(=N)N)ccc12 | Endoplasmic reticulum aminopeptidase 2 (ERAP2, Homo sapiens, UniProt Q6P179) | enzyme activity, substrate |  |  | Km | 88 µM
Cc1ccc(C(=O)Nc2ccc(CN3CCN(C)CC3)c(C(F)(F)F)c2)cc1C#Cc1cnc2cccnn12 | MAST1 | enzyme activity, inhibitor |  | 23.5 nM | remaining activity | 95%
CCC(C)/C=C1\CCn2c1nc(=O)c1c(Cl)cccc12 (stereo not shown) | SMARCA2 | thermal stability, DSF |  | 100 µM | ΔTm | 3.77 °C
CC(C)(C)n1nnc([C@H](CCCNC(=N)CF)NC(=O)c2ccccc2C(=O)O)n1 | PADI2 | enzyme activity, inhibitor |  |  | kinact/KI | 2020 M⁻¹ s⁻¹
NCCCC[C@H](NC(=O)[C@@H]1CCCN1C(=O)[C@@H]1CSSC[C@H](N)C(=O)N[C@@H](Cc2ccc(O)cc2)C(=O)N[C@@H](Cc2ccccc2)C(=O)N[C@@H](CCC(N)=O)C(=O)N[C@@H](CC(N)=O)C(=O)N1)C(=O)NCC(N)=O | Vasopressin V2 receptor (AVPR2, Homo sapiens, UniProt P30518) | cAMP, agonist, TR-FRET | CHO-K1 |  | Emax | ~100%
Nc1ncnc2occ(-c3ccc(NC(=O)Nc4cc(C(F)(F)F)ccc4F)cc3)c12 | Serine/threonine-protein kinase Nek5 (NEK5, Homo sapiens, UniProt Q6P3R8) | cell-free assay, inhibitor |  | 20 µM | remaining signal | 0.95%
NS(=O)(=O)c1ccc(CCNCc2ccc(-c3ccccc3F)o2)cc1 | D(2) dopamine receptor (DRD2, Homo sapiens, UniProt P14416) | enzyme activity, inhibitor |  | 10 µM | inhibition | 34.6%
